We go through 16 compounds from ChEMBL document CHEMBL1132930, “Characterization of the binding site of the histamine H(3) receptor. 2. Synthesis, in vitro pharmacology, and QSAR of a series of monosubstituted benzyl analogues of thioperamide” (J Med Chem, 2000).

Each structure is given as a SMILES string.

Chain of Histamine H3 receptor (Q9JI35 whole entry): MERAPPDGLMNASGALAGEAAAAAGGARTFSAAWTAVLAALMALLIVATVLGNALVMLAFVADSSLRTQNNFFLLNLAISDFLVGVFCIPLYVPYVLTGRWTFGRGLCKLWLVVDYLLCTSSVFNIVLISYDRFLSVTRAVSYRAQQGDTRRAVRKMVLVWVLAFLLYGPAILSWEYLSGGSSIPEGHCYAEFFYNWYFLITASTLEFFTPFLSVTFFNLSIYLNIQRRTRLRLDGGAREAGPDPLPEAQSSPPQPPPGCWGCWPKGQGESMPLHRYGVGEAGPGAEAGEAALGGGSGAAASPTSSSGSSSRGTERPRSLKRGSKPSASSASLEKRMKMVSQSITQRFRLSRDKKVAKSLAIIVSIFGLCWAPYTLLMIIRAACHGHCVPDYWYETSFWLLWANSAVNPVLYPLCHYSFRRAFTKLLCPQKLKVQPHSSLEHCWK

The target in the first experiment is Histamine H3 receptor (Cavia porcellus) (UniProt Q9JI35). As to conditions: Jejunum.
Chain of Histamine H3 receptor (Cavia porcellus) (Q9JI35 whole entry): as above
For `C[C@@H](N)Cc1c[nH]cn1`, the pD2 stood at 7.8.

In another experiment the target is Histamine H3 receptor (Cavia porcellus, UniProt Q9JI35). Put plainly: In vitro histamine H3 receptor antagonist activity was determined on guinea pig jejunum. The format is functional, tissue-based. Particulars: read-out: pA2 (converted). In outline:
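Guinea pig jejunum preparations, electrically stimulated to give contractile responses (acetylcholine release). H3 agonists inhibit these responses in a concentration-dependent way. Antagonist pA2 derived from that agonist inhibition, per a previously described method.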
Turning to `S=C(NCc1ccccc1)N1CCC(c2c[nH]cn2)CC1`, the Kb was 47.9 nM. On the same count and under the same terms, the figure for `S=C(NCc1ccccc1Br)N1CCC(c2c[nH]cn2)CC1` is 14.5 nM; for `Fc1ccccc1C/N=C(\S)N1CCC(c2c[nH]cn2)CC1` it is 912 nM; for `S=C(NCc1ccc(I)cc1)N1CCC(c2c[nH]cn2)CC1` it is 166 nM. For the compound `S=C(NCc1cccc(I)c1)N1CCC(c2c[nH]cn2)CC1`, the Kb is 15.8 nM. As to `Cc1ccccc1C/N=C(\S)N1CCC(c2c[nH]cn2)CC1`, the Kb is 95.5 nM. Consider `CC(C)(C)c1ccccc1C/N=C(\S)N1CCC(c2c[nH]cn2)CC1`, for which the Kb is 28.8 nM. `S=C(NCc1ccccc1I)N1CCC(c2c[nH]cn2)CC1`: the Kb is 7.41 nM. Take `S=C(NCc1cccc(Br)c1)N1CCC(c2c[nH]cn2)CC1`: the Kb was 33.9 nM. Turning to `Fc1cccc(C/N=C(\S)N2CCC(c3c[nH]cn3)CC2)c1`, the Kb is 363 nM. For `Fc1ccc(C/N=C(\S)N2CCC(c3c[nH]cn3)CC2)cc1`, the Kb is 562 nM. Still for that read-out and setting: next, `S=C(NCc1ccc(Cl)cc1)N1CCC(c2c[nH]cn2)CC1`: 61.7 nM; `S=C(NCc1ccccc1Cl)N1CCC(c2cnc[nH]2)CC1`: 6.17 nM; `S=C(NCc1ccc(Br)cc1)N1CCC(c2c[nH]cn2)CC1`: 339 nM. Consider `S=C(NCc1cccc(Cl)c1)N1CCC(c2c[nH]cn2)CC1`, for which the Kb is 38.9 nM.
